Compound activity deposited in PubChem by several laboratories.
DAGLB inhibitor: DAGLB lipase inhibitors, primary screen, biochemical, fluorescence, HTS; Diacylglycerol lipase-beta (Homo sapiens), Q8NCG7; HEK293T DAGLB membrane lysate, EnzChek fluorogenic substrate; inhibition, % at 5.17 µM; 0.059% of 340,000 active; in the data active means inhibition above about 34%;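 further: 0% = enzyme with vehicle and 100% = wells lacking enzyme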
MT1-MMP act inh: blockers of MT1-MMP proenzyme processing, primary screen, HT1080 RFP-PRO-GFP cells, GFP/RFP fluorescence; Matrix metalloproteinase-14 (Homo sapiens), P50281; GFP/RFP ratio fluorescence, overnight; percent of plate control window, DMSO zero; GFP/RFP ratio change, % at 20 µM; 0.061% of 360,000 active; AID 651647, 2012;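 active means GFP/RFP ratio change of at least 30% with cell ATP level not reduced by more than half and red fluorescence within 50% of control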
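Assay system: HT1080 RFP-PRO-GFP cells. Benchmarks: DMSO vehicle wells and RFP-L50D-GFP reporter cell wells. Times: overnight cell settling, then overnight compound exposure, 37 °C, 5% CO2. Compound: 20 µM single dose, 1% DMSO. Read-out basis: GFP/RFP fluorescence ratio.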
SKN-1 block: suppressors of acrylamide-induced Pgst-4::GFP reporter in worms, primary screen, SKN-1 inhibitor project, whole organism, uHTS, GFP/RFP fluorescence ratio, strain VP596; C. elegans VP596 Pgst-4::GFP/RFP ratio, 24 h; inhibition, % at 21.8 µM; 0.49% of 360,000 active; AID 624304, 2012;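 active means interference check ratio from 0.5 to 1.5 plus GFP to RFP signal ratio inhibition reaching or exceeding a fixed threshold, cut at about 30% in these data, passing the limit was not always enough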
FAS TE block: FAS thioesterase domain inhibitors, primary screen, biochemical, fluorescence intensity, uHTS | recombinant FAS-TE, OMFH fluorogenic substrate, fluorescence endpoint | AID 602261, 2012 | inhibition, % at 15 µM | 0.67% of 360,000 active;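 active means compounds whose normalised, plate-corrected inhibition of enzyme fluorescence in the single-dose primary screen is 50% or more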;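 further: 0% = DMSO with enzyme and 100% = substrate without enzyme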
iPSC survival up: enhancers of single-cell hiPSC survival, primary screen, ATPlite luminescence | survival enhancement, % at 20 µM | 100% = ROCK inhibitor wells, 0% = DMSO | AID 602274, 2012 | 0.044% of 360,000 active; in the data active means survival enhancement above about 18%;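 further: cells exposed to compounds for 16 hours before the ATP read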
Active calls of the source: *; x = not tested or not shown. Sampled rows, rich in hits. Any-hit rate of the full collection: about 1.3%.

SMILES	DAGLB inhibitor	MT1-MMP act inh	SKN-1 block	FAS TE block	iPSC survival up
COc1ccccc1CNC(=O)c1cccc(S(=O)(=O)N2CCN(c3ccc(F)cc3)CC2)c1	-1	4	6	32	0
Cc1c(C(=O)NCCC#N)sc(=O)n1Cc1ccccc1F	x	5	-17	0	4
COc1ccc(S(=O)(=O)N(CC(=O)O)c2ccccn2)cc1	3	3	15	-2	-1
COc1cc2ccc(C(=O)O)cc2cc1OC	-3	-2	11	-3	1
Cc1cc(Br)cn2c(Cc3ccsc3)c(-c3ccccc3)nc12	x	-1	37*	7	-2
CSc1ccc(CC(=O)N2CCC(n3nccc3NC(=O)C3CC3)CC2)cc1	2	5	3	-2	0
COc1cccc(-c2cc(C(=O)Nc3nc4ccccc4s3)c3ccccc3n2)c1	-8	-18	46*	27	0
Cc1nnc(SCCn2c(N3CC(C)CC(C)C3)nc3c2c(=O)n(C)c(=O)n3C)s1 (centres undefined)	1	-2	41*	-8	-2
CCOC(=O)c1ccc2c(c1)nc(SCC(=O)c1cc3ccccc3o1)n2CC	-6	-40	52*	20	0
CSC1=C(C#N)C(c2ccc(Cl)cc2)C2=C(CC(C)(C)CC2=O)N1 (centres undefined)	-5	-14	35*	20	0
CC1(C(=O)Nc2ccccc2F)CCN1C(=O)Cc1ccc(-c2ccccc2)cc1 (centres undefined)	x	3	17	32	-1
Nc1nc2cc(Cl)ccc2cc1C(=O)NCCCc1ccccc1	x	1	13	3	0
CCOC(=O)c1c(C)[nH]c(C(=O)COC(=O)c2oc3ccc(OC)cc3c2C)c1C	-1	4	37*	-4	-3
Cc1ccc(C)c(N2CCN(C(c3ccc(N(C)C)cc3)c3nnnn3C(C)(C)C)CC2)c1 (centres undefined)	-2	-7	46*	35	-2
O=c1oc(Cl)c(Cl)c2ccccc12	1	0	23	92*	-5
Brc1ccc2nc(-c3ccccc3)c(Cc3ccsc3)n2c1	x	-3	38*	-9	1
Cc1ccccc1NC(=O)Cc1nc(COC(=O)c2cccc(O)c2)cs1	1	-2	42*	0	0
CC(C)(C)OC(=O)NCCCC[C@H](NC(=O)c1[nH]cnc1C(=O)N[C@@H](Cc1ccccc1)C(=O)OC(C)(C)C)C(=O)OC(C)(C)C	-12	-30	15	21	-1
CC1CCN(CC(=O)Nc2cccc(C(=O)Nc3cccc(C(F)(F)F)c3)c2)CC1	-1	-1	44*	28	2
O=C(Nc1ccc(S(=O)(=O)N2CCOCC2)cc1)c1cc(S(=O)(=O)N2CCOCC2)ccc1Cl	-2	2	-11	8	1
COc1ccc(C2C3=C(N=C4SCC(=O)N42)c2ccccc2CC3)cc1OC (centres undefined)	1	0	48*	12	2
O=C(CN1CCN(S(=O)(=O)c2ccc(Br)cc2)CC1)Nc1ccc2c(c1)OCO2	-1	-6	35*	2	0
COc1ccc(S(=O)(=O)n2ccc(-c3ccc(OCCN(C)c4ccccn4)cc3)n2)cc1	-4	0	45*	29	-2
CC(=O)c1ccc(Nc2nc(C(N)COCc3ccccc3)cs2)cc1 (centres undefined)	x	1	4	-7	5
O=[N+]([O-])c1cccc2ccc(/C=C/c3ccc(Cl)cc3)nc12	-7	0	39*	33	0
SMILES	DAGLB inhibitor	MT1-MMP act inh	SKN-1 block	FAS TE block	iPSC survival up
COc1ccc(C(O)c2cnc(C)n2Cc2ccccc2)cc1 (centres undefined)	0	-2	11	-3	-3
Cc1cccc(Nc2nc(-c3ccc(F)cc3)cs2)n1	-6	-2	16	19	0
O=C(C(=O)N1CCN(c2ccccc2F)CC1)c1cn(CC(=O)N2CCCC2)c2ccccc12	-2	2	2	-8	-2
CN(C)c1ccc(/C=C(\C#N)C(=O)Nc2nc3c(s2)CCN(Cc2ccccc2)C3)cc1	-15	-226	45*	-172	3
Cc1ccc(NC(=O)CSCC(=O)Nc2ccccc2C(=O)N2CCCCC2)cc1	-2	1	46*	-4	0
CN(C)c1ccc(-c2ccnc3c2CC(C)(C(=O)NCc2ccco2)O3)cc1 (centres undefined)	x	-7	8	2	-2
CN(C(=O)c1cccc(NC(=O)Cc2ccc(NC(=O)C3CCN(S(=O)(=O)c4cccc([N+](=O)[O-])c4)CC3)cc2)c1)C1CCC1	-1	3	4	2	0
CCCCCC1CC(CC(=O)Nc2ccc([N+](=O)[O-])cc2)OC1=O (centres undefined)	2	3	-2	16	-1
CCOCCn1c(COc2ccccc2)nc2ccccc21	-6	9	40*	-2	0
COC(=O)C1=C(C)N(Cc2ccccc2)C(=NCCc2ccccn2)N[C@H]1c1cccc(F)c1	-2	-4	37*	-14	-4
Fc1ccc(CNc2nc(-c3ccccc3)nc3ccccc23)cc1	-4	1	46*	31	-3
O=C(OCc1ccccc1)N1CCC2CC1c1cc(N3CCN(S(=O)(=O)c4cccc5ccccc45)CC3)ccc12 (centres undefined)	x	5	13	23	-1
CCCCN(C=O)c1c(CC)nc2c(OCc3ccc(C(F)(F)F)cc3)cccn12	x	-6	-3	29	3
CC(C)=CCCC(C)=CCN1C(=O)CN(C)C1=O	-7	0	3	-4	3
Cc1cccc(N(CC(=O)NC2CCCC2)C(=O)c2nsc(Cl)c2Cl)c1C	-5	-1	11	9	-2
N#C/C(=C\c1ccc([N+](=O)[O-])o1)C(=O)Nc1ccc(F)cc1	8	-26	35*	11	2
CSCC[C@H](N)C(=O)N1CCC(C(=O)N[C@@H](Cc2c[nH]c3ccccc23)C(=O)O)CC1	-9	-3	36*	-6	0
O=C(O)c1cc(C(=O)C2CCCCC2)c[nH]1	2	-5	15	1	-1
Fc1ccc(-c2csc(Nc3ccccn3)n2)cc1	0	0	75*	22	0
C=CCC1CCCCC1=C(C#N)c1ccccc1 (centres undefined)	-15	-1	46*	18	-2
Cc1ccc(N=C/C(C(=O)C(F)(F)F)=C(\O)c2ccco2)cc1Cl	-3	0	57*	23	-2
COc1ccc(-c2nc3ccccc3nc2-c2ccccc2)cc1OC	-7	-4	-3	12	0
